The structures appear in SMILES notation. The source made the active and inactive calls. The rule behind the calls is not given here.

The subject of assay [1] is Mus musculus. The assay is described as follows: Antiinflammatory activity in histamine-induced paw edema in Balb/c mouse assessed as inhibition of paw edema at 100 mg/kg, ip administered 1 hr prior to histamine challenge and measured after 1 hr relative to control. Format: functional. As to conditions: time 2 hrs. Put shortly:
(§1)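 BALB/c mice of either sex (30–35 g), 8 per group, dosed i.p. with 10% DMSO, reference drug or compound (100 mg/kg). After 1 h, subplantar irritant: PGE2 0.01 µg/ml, bradykinin 20 µg/ml, histamine 0.1 ml of 1 mg/ml, or leukotriene 10 µg/ml.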

Assay [2] concerns Mus musculus. The assay is described as follows: Antiinflammatory activity in histamine-induced paw edema in Balb/c mouse assessed as inhibition of paw edema at 100 mg/kg, ip administered 1 hr prior to histamine challenge and measured after 5 hrs. Particulars: time 6.0 hrs. Format: functional, organism-based. Put shortly:
as §1

Assay [3] has as its system Mus musculus. The assay is described as follows: Antiinflammatory activity in PGE2-induced paw edema in Balb/c mouse assessed as inhibition of paw edema at 100 mg/kg, ip administered 1 hr prior to PGE2 challenge and measured up to 5 hrs relative to control. As to conditions: time 2-6 hrs. It counts as functional. Put shortly: as §1
For assay [4], the system named is Mus musculus. Description: Antiinflammatory activity in leukotriene-induced paw edema in Balb/c mouse assessed as inhibition of paw edema at 100 mg/kg, ip administered 1 hr prior to leukotriene challenge and measured after 3 hrs relative to control. It counts as functional. Particulars: time 4 hrs. Put shortly: as §1
The test system of assay [5] is Mus musculus. The assay is described as follows: Antiinflammatory activity in histamine-induced paw edema in Balb/c mouse assessed as inhibition of paw edema at 100 mg/kg, ip administered 1 hr prior to histamine challenge and measured after 4 hrs relative to control. It counts as functional. Particulars: time 5 hrs. The gist of the method: as §1
The test system of assay [6] is Mus musculus. The assay is described as follows: Antiinflammatory activity in PGE2-induced paw edema in Balb/c mouse assessed as inhibition of paw edema at 100 mg/kg, ip administered 1 hr prior to PGE2 challenge and measured after 4 hrs relative to control. It counts as functional. Particulars: time 5 hrs. The gist of the method:
as §1

In assay [7] the test system is Mus musculus. Description: Antiinflammatory activity in PGE2-induced paw edema in Balb/c mouse assessed as inhibition of paw edema at 100 mg/kg, ip administered 1 hr prior to PGE2 challenge and measured after 5 hrs. It counts as functional, organism-based. Particulars: time 6.0 hrs. Put shortly: as §1
The test system of assay [8] is Mus musculus. The assay is described as follows: Antiinflammatory activity in leukotriene-induced paw edema in Balb/c mouse assessed as inhibition of paw edema at 100 mg/kg, ip administered 1 hr prior to leukotriene challenge and measured after 2 hrs relative to control. It counts as functional. As to conditions: time 3 hrs. The gist of the method: as §1
Assay [9] can be described thus: Antiinflammatory activity assessed as inhibition of heat-induced albumin denaturation preincubated for 20 mins followed by heating at 51 degC and measured after 3 mins by UV-vis spectrophotometric method.

For the molecule `Cc1ccc(C(=O)CC2CC(=O)N(c3ccc(S(N)(=O)=O)cc3)C2=O)cc1` (centres undefined), the inhibition in vivo at 100 mg/kg with Mus musculus [1] came to 32.4%; with Mus musculus [3] it was 61.6%; in the assay with Mus musculus [4], 74.4%. Moreover, in the assay with Mus musculus [2], the inhibition entry is “Active”.

On to `O=C1CCCCC1C1CC(=O)N(Cc2ccccc2)C1=O` (centres undefined), for which the inhibition in vivo at 100 mg/kg in the assay with Mus musculus [5] was found to be 17.1%; in the assay with Mus musculus [6], 64.6%; in the assay with Mus musculus [8], 60.1%. Moreover, in the assay on Mus musculus [7], the inhibition result was “Active”. Also, the IC50 in assay [9] came to 24.5 µM.

As usually defined, the inhibition in vivo is the drop in the measured response relative to a control, in per cent. A word on the IC50: it is the concentration at which inhibition is half-maximal.

Values taken from ChEMBL document CHEMBL4715833, “Design, synthesis, in-vitro, in-vivo and in-silico studies of pyrrolidine-2,5-dione derivatives as multitarget anti-inflammatory agents” (Eur J Med Chem, 2020).
